# Screening results: PubChem, several laboratories
# core dimer inh: blocks dimerization of HCV core protein; inhibition, % at 5 µM; 0.33% of 300,000 active; TR-FRET GST/Flag-core106 dimerization, 1536-well;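 active means inhibition above the mean of all tested compounds plus 3 SD, set per screening campaign, cut at about 45% in these data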
#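 Material: Tagged HCV core106 pair (GST and Flag) | Amount: GST-core106 13.5 nM, Flag-core106 17 nM | Medium: KF-containing HEPES buffer, pH 7.45, DTT, CHAPS, BSA | Reagent: Eu donor and XL665 acceptor anti-tag antibodies | Schedule: 4 h at 22.5 °C | Technique: Time-resolved FRET, ex 340 nm, em 617 and 671 nm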
# NR2E3 ag-1: agonists of human nuclear receptor NR2E3; Q9Y5X4; GST-NR2E3/biotin-RetCOR TR-FRET, 1536-well; inhibition of corepressor binding, % at 4.78 µM; 0.12% of 320,000 active;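 active means percent inhibition above the cutoff of mean plus 3 SD of all tested compounds, set per screening campaign, cut at about 20% in these data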;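 further: 0% = DMSO wells and 100% = biotin wells as full block of FRET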
# Target sequence (Q9Y5X4 whole entry, looked up): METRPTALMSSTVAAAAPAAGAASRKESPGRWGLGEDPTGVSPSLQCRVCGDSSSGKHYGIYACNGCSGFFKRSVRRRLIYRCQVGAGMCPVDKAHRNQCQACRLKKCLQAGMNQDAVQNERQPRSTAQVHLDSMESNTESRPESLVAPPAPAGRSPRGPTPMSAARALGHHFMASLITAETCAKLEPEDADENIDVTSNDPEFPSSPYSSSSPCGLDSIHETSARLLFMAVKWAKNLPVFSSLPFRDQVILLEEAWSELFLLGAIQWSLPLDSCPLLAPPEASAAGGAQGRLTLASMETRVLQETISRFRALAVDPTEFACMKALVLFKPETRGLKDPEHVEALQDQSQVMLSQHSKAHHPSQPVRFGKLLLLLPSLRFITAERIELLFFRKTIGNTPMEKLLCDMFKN
#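 Assay system: NR2E3–RetCOR corepressor complex. Quantity: 1.35 nM GST-NR2E3. Buffer or medium: pH 7.5 Tris-based buffer. Reagent: biotinylated RetCOR corepressor at 7 nM final. Schedule: 5 h at 4 °C. Detection: TR-FRET, emission read at 617 and 671 nm. Replicates: one well per compound, singlicate testing.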
# Vif imaging: blocks HIV Vif function | inhibition, % at 7.49 µM | AID 602346 | HEK293T cells, Vif self-association by quenched fluorescence, imaging, 24 h | 0.35% of 340,000 active; in the data active means inhibition above about 50%, passing the limit was not always enough
# NR2E3 ag-2: human photoreceptor-specific nuclear receptor agonism; Q9Y5X4; CHO-S Gal4-NCOR/VP16-NR2E3 two-hybrid, luciferase; inhibition of corepressor binding, % at 3.98 µM; 0.35% of 360,000 active;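 active means inhibition above the mean of all tested compounds plus 3 SD, cut at about 70% in these data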;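 further: 0% = DMSO with NR2E3 transfected cells and 100% = cells lacking NR2E3 construct; higher means lower luciferase signal from less NR2E3 corepressor binding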
# DAGLB inh: diacylglycerol lipase beta (human) inhibition; Q8NCG7; HEK293T DAGLB membrane lysate, EnzChek fluorogenic substrate; inhibition, % at 5.17 µM; 0.059% of 340,000 active; AID 504411; in the data active means inhibition above about 34%;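 further: 0% = enzyme with vehicle and 100% = wells lacking enzyme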
# MT1-MMP act inh: inhibitors of human MT1-MMP activation | GFP/RFP ratio change, % at 20 µM | HT1080 RFP-PRO-GFP cells, GFP/RFP ratio fluorescence, overnight; percent of plate control window, DMSO zero | AID 651647 | 0.061% of 360,000 active;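 active means GFP/RFP ratio change of at least 30% with cell ATP level not reduced by more than half and red fluorescence within 50% of control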
#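 Assay system: HT1080 RFP-PRO-GFP cells. Benchmarks: DMSO vehicle wells and RFP-L50D-GFP reporter cell wells. Times: overnight cell settling, then overnight compound exposure, 37 °C, 5% CO2. Compound: 20 µM single dose, 1% DMSO. Read-out basis: GFP/RFP fluorescence ratio.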
# The depositor's hits bear a star; · = no result given. The list is not random: actives were taken first. Their share in the collection is about 1.1%.
SMILES,core dimer inh,NR2E3 ag-1,Vif imaging,NR2E3 ag-2,DAGLB inh,MT1-MMP act inh
CC1(C)Cc2c(C#N)c(N3CCN(C(=O)c4ccco4)CC3)nc(-c3ccco3)c2CS1,72.0*,5.2,6.0,-39.2,-0.9,1.0
O=C(COC(=O)C(Cc1ccccc1)NC(=O)c1cccs1)NCc1ccccc1 (stereo unspecified),·,5.0,59.2*,14.5,-0.5,-2.3
O=C(NC(=S)Nc1ccc(-c2ccccc2)cc1)c1ccccc1,·,·,2.0,-35.8,-8.1,3.7
O=C(/C=C/c1ccco1)N(Cc1cccc(F)c1)C1CCS(=O)(=O)C1 (stereo unspecified),14.2,-2.5,10.1,-16.1,0.6,-0.1
O=C(NCCCCc1ccccc1)C1CC(c2ccccc2C(F)(F)F)=NO1 (stereo unspecified),-0.9,-2.0,·,-19.3,-7.0,-1.8
NC(=S)N/N=C/c1ncc(C(F)(F)F)cc1Cl,-0.8,1.4,5.2,-30.1,·,4.9
COc1ccc(CC(=O)OCC(=O)NCc2ccc(Cl)cc2)cc1,-3.5,1.4,80.1*,-12.4,-2.8,0.2
O=c1nc(/C=C/c2cccn2-c2ccc([N+](=O)[O-])cc2)cc(C(F)(F)F)[nH]1,61.0*,-3.6,0.2,-11.8,8.6,-5.0
COc1cc(C2Nc3c(F)cccc3C3C=CCC32)cc(Br)c1OC (stereo unspecified),46.3*,-1.2,-0.4,-5.2,-11.3,0.6
COc1ccc(CCn2c(C)cc(C(=O)COC(=O)c3ccc(NC(=O)CC#N)cc3)c2C)cc1,49.6*,2.3,-2.8,-2.6,1.9,-4.6
Cc1cnc(NC(=O)c2cccc(S(=O)(=O)N3CCOCC3)c2)s1,·,2.9,-16.0,1.2,-4.7,1.7
O=C(CN1C(=O)C(=O)N(Cc2ccco2)C1=O)Nc1ccccc1,·,·,16.8,2.3,-0.5,-4.3
CCOC(=O)CN(c1sc(C)c(C)c1C(=O)OCC)S(=O)(=O)c1ccc(C)cc1,·,·,·,14.0,-8.9,-6.7
Cc1ccccc1C(=O)Nc1ccc(C(=O)N/N=C/c2ccc(O)cc2)cc1,-6.3,-0.9,69.9*,1.7,-2.4,-0.4
Cc1ccccc1NC(=S)NC(=O)/C=C/c1ccco1,1.7,-1.2,4.5,1.5,3.0,-10.1
CCN(CC)c1ccc2cc(-c3nnc(-c4ccccc4)o3)c(=O)oc2c1,-2.1,-2.6,178.7*,-150.0,-125.8,-78.3
Cc1ccc2nc(N3CCN(S(=O)(=O)c4ccc(C)c(Cl)c4)CC3)c(C#N)cc2c1,61.9*,0.3,-6.4,-1.0,-5.3,0.1
CC(=O)C1=C(C)NC(SCC(=O)c2ccc(Cl)cc2)=C(C#N)C1c1ccco1 (stereo unspecified),4.0,5.3,57.7*,-22.0,-5.0,-43.6
COC(=O)c1ccc(NC(=O)c2cc(-c3ccccn3)nc3ccccc23)cc1,8.2,0.3,62.3*,27.1,1.4,-5.5
Cc1cccc(NC(=O)CSCC(=O)N(CCC(C)C)c2c(N)n(Cc3ccccc3)c(=O)[nH]c2=O)c1,2.9,1.8,-1.0,3.4,7.7,-3.7
COc1ccc(-c2nnc(SCC(=O)N3CCCC3)o2)cc1OC,-1.0,1.3,·,·,·,·
CCOC(=O)N1CCC(N2Cc3cccc(C(=O)NCc4ccc(OC)cc4)c3C2=O)CC1,2.4,-2.1,·,·,·,·
COc1cc(NC(=O)Cc2c(C(=O)O)n(C)c3ccccc23)cc(OC)c1OC,0.6,1.5,-0.1,-5.3,0.6,0.6
S=C(Nc1ccc(N2CCOCC2)cc1)Nc1ccc2nc(-c3ccco3)c(-c3ccco3)nc2c1,83.1*,-0.2,4.0,-10.0,7.7,-24.7
Cc1ccc(C)c(S(=O)(=O)NCc2ccncc2)c1,-2.0,9.0,-4.7,12.7,0.0,1.1
SMILES,core dimer inh,NR2E3 ag-1,Vif imaging,NR2E3 ag-2,DAGLB inh,MT1-MMP act inh
CCCCN(C(=O)CSCc1c(C)noc1C)c1c(N)n(CCCC)c(=O)[nH]c1=O,-3.3,-2.5,0.2,-14.4,0.4,1.1
CC(C(=O)NCc1ccccc1)N1CCN(c2ccc(F)cc2)CC1 (stereo unspecified),-5.5,-3.5,0.5,-34.3,0.9,-0.5
Cc1cc(C)c2nc(-c3ccccn3)cc(C(=O)NCc3ccco3)c2c1,68.9*,2.3,36.9,-9.2,4.6,2.1
CC(=O)C1=C(C)NC(SCC(=O)c2ccccc2)=C(C#N)C1c1ccco1 (stereo unspecified),13.5,-0.4,·,·,·,·
O=C1CC(c2ccco2)Cc2nc(Nc3nc(-c4ccccc4)c4ccccc4n3)ncc21 (stereo unspecified),59.1*,-3.4,10.8,-36.9,3.7,0.9
Nc1ccccc1-c1nc2ccccc2[nH]c1=O,·,·,5.8,-41.6,2.1,0.6
FC(F)(F)c1ccc(-c2nc3ccccc3s2)cc1,·,·,9.1,-37.3,·,3.1
O=C(Cn1c2ccccc2c(=O)c2ccccc21)N/N=C/c1ccc(N2CCCC2)c([N+](=O)[O-])c1,51.0*,-0.7,5.9,-6.3,0.4,-14.1
Cc1ccc(-c2cc(C(=O)NN3CCOCC3)c3cc(Br)ccc3n2)o1,7.4,4.5,-1.0,-8.4,1.0,2.1
Cc1ccc(-c2nc3ccccc3o2)cc1NC(=S)NC(=O)/C=C/c1ccco1,55.7*,0.5,5.1,-40.4,-3.5,-7.7
COCOCCn1cc(CN2CCS(=O)(=O)N(Cc3ccc(-c4ccccc4)cc3)C(C(C)C)C2=O)nn1 (stereo unspecified),·,·,9.9,7.3,-3.4,5.6
CC(=O)Nc1ccc(NC(=O)COc2ccc(-c3ccc(C#N)cc3)cc2)cc1,9.7,-5.0,54.8*,6.5,7.0,2.5
Cn1nnnc1SCC(=O)NCc1ccco1,-1.9,0.0,-5.6,-16.8,-0.6,-2.0
O=C(Nc1nnc(SCC(=O)N2CCCC2)s1)C1CC(=O)N(c2ccc(F)cc2)C1 (stereo unspecified),25.6,0.9,2.4,-21.8,5.7,0.5
Cc1nnc(SCC(=O)NC(=O)NCc2ccco2)n1Cc1ccccc1,62.4*,-0.8,-1.5,-24.1,2.2,-0.8
O=C(COC(=O)/C=C/c1ccc(Br)o1)Nc1ccc2[nH]c(=O)[nH]c2c1,89.9*,6.6,-12.3,13.6,-1.0,0.4
O=C(Nc1nnc(SCC(=O)N2CCOCC2)s1)C1CC(=O)N(c2ccc(F)cc2)C1 (stereo unspecified),53.3*,0.4,-1.1,9.1,5.0,-7.1
O=C(/C=C/c1ccco1)NC(=S)Nc1cccc(-c2nc3ccccc3o2)c1,56.0*,-2.1,·,-59.1,-2.0,0.5
COc1cc2sc3ccc(C#CC4(O)CCCCC4)cc3c(=O)c2cc1OC,18.5,2.0,-2.3,-50.3,1.9,9.3
